Measurements as given in ChEMBL document CHEMBL5550111, “Design, synthesis and biological evaluation of aryloxy thiophosphoramidate triesters of anticancer nucleoside analogues” (Bioorg Med Chem, 2024).

Experiments:
[1] = tested on: HepG2; experiment: Cytotoxicity against human HepG2 cells assessed as inhibition of cell viability incubated for 72 hrs by MTS assay; format: functional, cell-based; conditions: HepG2, 72 h
Procedure, shortened: (§1)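 Cells seeded at 0.5 to 100 × 10^3 per well the day before treatment, then exposed for 72 h to 9 serial concentrations (3.16-fold dilutions, top 198 μM), in duplicate. MTS added for a final 4 h at 37 °C and absorbance read. IC50 is the concentration giving 50% loss of viability. MI% is the maximum inhibition over the tested range.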

[2] = tested on: SK-MES-1; experiment: Cytotoxicity against human SK-MES-1 cells assessed as inhibition of cell viability incubated for 72 hrs by MTS assay; format: functional, cell-based; conditions: SK-MES-1, 72 h; procedure, shortened: as §1
[3] = tested on: HT-29; experiment: Cytotoxicity against human HT-29 cells assessed as inhibition of cell viability incubated for 72 hrs by MTS assay; format: functional, cell-based; conditions: HT-29, 72 h; procedure, shortened: as §1
[4] = tested on: MIA PaCa-2; experiment: Cytotoxicity against human MIA PaCa-2 cells assessed as maximum inhibition of cell viability upto 198 uM incubated for 72 hrs by MTS assay relative to control; format: functional; conditions: up to 198 µM
Procedure, shortened: (§2)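 Cells seeded at 0.5 to 100 × 10^3 per well the day before drug addition, then exposed to compound for 72 h. MTS added afterwards, with a further 4 h at 37 °C, and absorbance read. Tested in duplicate at 9 serial 3.16-fold dilutions, top concentration 198 μM. MI% is the maximum inhibition of viability across the tested range.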

[5] = tested on: PANC-1; experiment: Cytotoxicity against human PANC-1 cells assessed as maximum inhibition of cell viability upto 198 uM incubated for 72 hrs by MTS assay relative to control; format: functional; conditions: up to 198 µM; procedure, shortened: as §2
[6] = tested on: MIA PaCa-2; experiment: Cytotoxicity against human MIA PaCa-2 cells assessed as inhibition of cell viability incubated for 72 hrs by MTS assay; format: functional, cell-based; conditions: MIA PaCa-2, 72 h; procedure, shortened: as §1
[7] = tested on: PC-3; experiment: Cytotoxicity against human PC-3 cells assessed as inhibition of cell viability incubated for 72 hrs by MTS assay; format: functional, cell-based; conditions: PC-3, 72 h; procedure, shortened: as §1
[8] = tested on: PC-3; experiment: Cytotoxicity against human PC-3 cells assessed as maximum inhibition of cell viability upto 198 uM incubated for 72 hrs by MTS assay relative to control; format: functional; conditions: up to 198 µM; procedure, shortened: as §2
[9] = tested on: OVCAR-3; experiment: Cytotoxicity against human OVCAR-3 cells assessed as inhibition of cell viability incubated for 72 hrs by MTS assay; format: functional, cell-based; conditions: OVCAR-3, 72 h; procedure, shortened: as §1
[10] = tested on: RT112/84; experiment: Cytotoxicity against human RT112/84 cells assessed as maximum inhibition of cell viability upto 198 uM incubated for 72 hrs by MTS assay relative to control; format: functional; conditions: up to 198 µM; procedure, shortened: as §2
[11] = tested on: MDA-MB-231; experiment: Cytotoxicity against human MDA-MB-231 cells assessed as inhibition of cell viability incubated for 72 hrs by MTS assay; format: functional, cell-based; conditions: MDA-MB-231, 72 h; procedure, shortened: as §1
[12] = (§3) Prodrug activation assessed as carboxypeptidase Y (unknown origin) mediated intermediate (2S)-2-[[[(2R,3R,5R)-5-(4-amino-2-oxo-pyrimidin-1-yl)-4,4-difluoro-3-hydroxy-tetrahydrofuran-2-yl]methoxy-phenoxy-phosphinothioyl]amino]propanoic acid formation at 5 mg measured after 5 hrs by 31P-NMR assay; design: species or system Homo sapiens
Procedure, shortened: (§4)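 Thiophosphoramidate (5 mg, about 0.008 mmol) dissolved in 150 µL acetone-d6, with 300 µL TRIZMA buffer pH 7.6 added. Enzymatic conversion followed by 31P-NMR.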

[13] = tested on: PANC-1; experiment: Cytotoxicity against human PANC-1 cells assessed as inhibition of cell viability incubated for 72 hrs by MTS assay; format: functional, cell-based; conditions: PANC-1, 72 h; procedure, shortened: as §1
[14] = tested on: MDA-MB-231; experiment: Cytotoxicity against human MDA-MB-231 cells assessed as maximum inhibition of cell viability upto 198 uM incubated for 72 hrs by MTS assay relative to control; format: functional; conditions: up to 198 µM; procedure, shortened: as §2
[15] = tested on: COLO 205; experiment: Cytotoxicity against human COLO 205 cells assessed as maximum inhibition of cell viability upto 198 uM incubated for 72 hrs by MTS assay relative to control; format: functional; conditions: up to 198 µM; procedure, shortened: as §2
[16] = tested on: A2780; experiment: Cytotoxicity against human A2780 cells assessed as inhibition of cell viability incubated for 72 hrs by MTS assay; format: functional, cell-based; conditions: A2780, 72 h; procedure, shortened: as §1
[17] = tested on: OVCAR-3; experiment: Cytotoxicity against human OVCAR-3 cells assessed as maximum inhibition of cell viability upto 198 uM incubated for 72 hrs by MTS assay relative to control; format: functional; conditions: up to 198 µM; procedure, shortened: as §2
[18] = tested on: A2780; experiment: Cytotoxicity against human A2780 cells assessed as maximum inhibition of cell viability upto 198 uM incubated for 72 hrs by MTS assay relative to control; format: functional; conditions: up to 198 µM; procedure, shortened: as §2
[19] = tested on: HepG2; experiment: Cytotoxicity against human HepG2 cells assessed as maximum inhibition of cell viability upto 198 uM incubated for 72 hrs by MTS assay relative to control; format: functional; conditions: up to 198 µM; procedure, shortened: as §2
[20] = Cytotoxicity against human T24/83 cells assessed as inhibition of cell viability incubated for 72 hrs by MTS assay; format: functional, cell-based; conditions: T24/83, 72 h; procedure, shortened: as §1
[21] = tested on: BXPC-3; experiment: Cytotoxicity against human BXPC-3 cells assessed as inhibition of cell viability incubated for 72 hrs by MTS assay; format: functional, cell-based; conditions: BXPC-3, 72 h; procedure, shortened: as §1
[22] = as §3, with “mediated (2S)-2-[[[(2R,3R,5R)-5-(4-amino-2-oxo-pyrimidin-1-yl)-4,4-difluoro-3-hydroxy-tetrahydrofuran-2-yl]methoxy-hydroxy-phosphoryl]amino]propanoic acid formation from” for “mediated”, “acid” for “acid formation”, “for 48” for “after 5”; conditions: human, in vivo; procedure, shortened: as §4
[23] = tested on: COLO 205; experiment: Cytotoxicity against human COLO 205 cells assessed as inhibition of cell viability incubated for 72 hrs by MTS assay; format: functional, cell-based; conditions: COLO 205, 72 h; procedure, shortened: as §1
[24] = tested on: SK-MES-1; experiment: Cytotoxicity against human SK-MES-1 cells assessed as maximum inhibition of cell viability upto 198 uM incubated for 72 hrs by MTS assay relative to control; format: functional; conditions: up to 198 µM; procedure, shortened: as §2
[25] = tested on: BXPC-3; experiment: Cytotoxicity against human BXPC-3 cells assessed as maximum inhibition of cell viability upto 198 uM incubated for 72 hrs by MTS assay relative to control; format: functional; conditions: up to 198 µM; procedure, shortened: as §2
[26] = tested on: HT-29; experiment: Cytotoxicity against human HT-29 cells assessed as maximum inhibition of cell viability upto 198 uM incubated for 72 hrs by MTS assay relative to control; format: functional; conditions: up to 198 µM; procedure, shortened: as §2
[27] = tested on: RT112/84; experiment: Cytotoxicity against human RT112/84 cells assessed as inhibition of cell viability incubated for 72 hrs by MTS assay; format: functional, cell-based; conditions: RT112/84, 72 h; procedure, shortened: as §1

## C[C@H](NP(=S)(OC[C@H]1O[C@@H](n2ccc(N)nc2=O)C(F)(F)[C@@H]1O)Oc1ccccc1)C(=O)OCc1ccccc1 (some centres not stated)
[1]
  IC50: 27.1 µM
[2]
  IC50: 0.92 µM
[3]
  IC50: 11.5 µM
[4]
  Imax: 99%
[5]
  Imax: 99%
[6]
  IC50: 3.83 µM
[7]
  IC50: 43.9 µM
[8]
  Imax: 96%
[9]
  IC50: 97.4 µM
[10]
  Imax: 94%
[11]
  IC50: 11.6 µM
[12]
  Drug metabolism: Metabolite_Detected
[13]
  IC50: 76.4 µM
[14]
  Imax: 91%
[15]
  Imax: 97%
[16]
  IC50: 3.58 µM
[17]
  Imax: 46%
[18]
  Imax: 100%
[19]
  Imax: 98%
[20]
  IC50: 0.32 µM
[21]
  IC50: 8.16 µM
[22]
  Drug metabolism: Metabolite_Detected
[23]
  IC50: 22.3 µM
[24]
  Imax: 94%
[25]
  Imax: 95%
[26]
  Imax: 99%
[27]
  IC50: 0.92 µM
